Source: PubChem (The Scripps Research Institute Molecular Screening Center)
TAAR1 antagonist – antagonists of human TAAR1 | Q96RJ0 | CHO RD-HGA16 TAAR1, Fluo-8 calcium fluorescence, antagonist | inhibition, % at 3 µM | 360,000 compounds, 1.5% hits | AID 624466;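 active = inhibition above a per-plate cutoff, the mean inhibition of test compounds on that plate plus 3 SD, cut at about 49% in these data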;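 also: 0% = DMSO plus EC80 beta-PEA response and 100% = DMSO alone without agonist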
Target sequence (Q96RJ0 whole entry, looked up): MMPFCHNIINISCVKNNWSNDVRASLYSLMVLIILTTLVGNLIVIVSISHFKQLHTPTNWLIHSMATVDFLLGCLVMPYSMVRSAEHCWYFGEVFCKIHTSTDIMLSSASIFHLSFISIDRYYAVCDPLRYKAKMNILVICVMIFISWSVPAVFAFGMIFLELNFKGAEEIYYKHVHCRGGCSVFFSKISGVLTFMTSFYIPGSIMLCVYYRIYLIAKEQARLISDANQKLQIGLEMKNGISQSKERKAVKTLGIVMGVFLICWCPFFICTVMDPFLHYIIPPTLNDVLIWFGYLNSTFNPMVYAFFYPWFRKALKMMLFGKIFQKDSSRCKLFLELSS
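Material: RD-HGA16 CHO cells with stable hTAAR1 and Gα16; Dosing: single nominal final test compound concentration of 3 µM; Schedule: seeding 17-24 h prior, 75-min 37 °C, 30-min RT dye loading; Detection: kinetic Fluo-8 calcium fluorescence measurement; Measure: % inhibition from peak post-agonist over basal fluorescence ratio; Benchmarks: vehicle and agonist controls.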
V1R ag counter – V1a receptor agonism, counter-screen for OXTR agonists; CHO-V1R cells, Fluo-8 calcium fluorescence, agonist mode; 0% DMSO, 100% 3 nM vasopressin; activation, % at 3 µM; 320,000 compounds, 0.25% hits;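 active = activation above the mean activation of all tested compounds plus 3 SD, per screening run, cut at about 20% in these data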;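 also: signal is peak over basal fluorescence ratio across a 100 second FLIPR read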
OXTR potentiator – potentiators of human oxytocin receptor | CHO-OTR cells, Fluo-8 calcium fluorescence, potentiator mode; 0% = oxytocin EC15, 100% = EC100 | P30559 | AID 2445 | activation, % at 3 µM | 320,000 compounds, 0.061% hits;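 active = activation above that plate's cutoff, the mean activation of tested compounds plus 3 SD, cut at about 6.6% in these data, passing the limit was not always enough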;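 also: 100% uses oxytocin at 75 nM as the full agonist control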
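assay system = CHO-OTR cells, human receptor | schedule = compound 6 min at room temperature before oxytocin, 100 s read | detection = Fluo-8 intracellular calcium fluorescence, ex 470-495, em 515-575 nm | evaluation = normalized max/min fluorescence ratio, % activation | control set = EC15 oxytocin alone as 0%, 75 nM oxytocin (EC100) as 100%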
TAAR1 agonist – human TAAR1 agonism; Q96RJ0; CHO RD-HGA16 TAAR1, Fluo-8 calcium fluorescence; vehicle wells 0%, saturating PEA agonist 100%; activation, % at 3 µM; 360,000 compounds, 0.99% hits; AID 624467;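 active = activation above the mean activation of all test compounds in the run plus 3 SD, cut at about 38% in these data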
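Benchmarks: low control DMSO, high control PEA (EC100); System: CHO RD-HGA16 cells carrying human TAAR1 plus Gα16; Detection: Fluo-8 fluorescence, 5 s baseline then 140 s kinetic read; Schedule: 17-24 h plating, Fluo-8 75 min 37 °C, 30 min RT; Read-out basis: % activation from peak over basal fluorescence ratio, DMSO-to-PEA scaled.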
OXTR ag – agonists of human oxytocin receptor; activation, % at 3 µM; P30559; 320,000 compounds, 0.32% hits; CHO-OTR cells, Fluo-8 calcium fluorescence; normalized: DMSO 0%, oxytocin 100%;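 active = activation above the mean of all tested compounds plus 3 SD, cutoff set per screening run, cut at about 20% in these data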;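 also: peak over basal fluorescence ratio from a 100 s FLIPR kinetic read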
Numbers without * were called inactive. Hits are enriched below; roughly 2.3% of the tested compounds scored in any of these assays.

Results for CCOC(=O)CSc1nc2ccc(NC(=O)CSc3nnnn3Cc3ccccc3)cc2s1 ?
TAAR1 antagonist: 53*; V1R ag counter: 1; OXTR potentiator: -2; TAAR1 agonist: 11; OXTR ag: 0

Results for Cc1ccc(C)c(CN2CCC(CNC(=O)Nc3ccc(F)c(Cl)c3)CC2)c1 ?
TAAR1 antagonist: 6; V1R ag counter: 5; OXTR potentiator: -19; TAAR1 agonist: 38*; OXTR ag: 15

What do the screens show for `COc1ccc2c(c1)C=C(CN1CCC(CO)(CCc3ccccc3)CC1)CO2`?
TAAR1 antagonist: 7; V1R ag counter: 2; OXTR potentiator: -4; TAAR1 agonist: 10; OXTR ag: 3

What do the screens show for `Cc1ccc(OCCOC(=O)c2cc(S(=O)(=O)N3CCCCC3)ccc2N2CCOCC2)cc1`?
TAAR1 antagonist: 50*; V1R ag counter: 0; OXTR potentiator: -8; TAAR1 agonist: 0; OXTR ag: -1

How did CN1CCN(C(=O)c2cnn3c(C(F)(F)F)cc(-c4cccs4)nc23)CC1 do in these assays?
TAAR1 antagonist: -4; V1R ag counter: 0; OXTR potentiator: -3; TAAR1 agonist: 1; OXTR ag: -1

Results for COc1ccc(Nc2cc(C)nc(NCc3ccccc3)n2)cc1 ?
TAAR1 antagonist: -6; V1R ag counter: 9; OXTR potentiator: -9; TAAR1 agonist: 35; OXTR ag: 16

What do the screens show for `N#Cc1c(-c2ccc(Br)cc2)cc(-c2cccnc2)nc1N`?
TAAR1 antagonist: 1; V1R ag counter: 1; OXTR potentiator: -4; TAAR1 agonist: -1; OXTR ag: -1

What do the screens show for `COc1ccc(-n2nc(C(=O)NCC(=O)NC3CCCCCC3)c3ccccc3c2=O)cc1OC`?
TAAR1 antagonist: 50*; V1R ag counter: 6; OXTR potentiator: -14; TAAR1 agonist: 10; OXTR ag: 1

How did NC(N)=N/N=C/c1cccc(Cl)c1Cl do in these assays?
TAAR1 antagonist: 17; V1R ag counter: 5; OXTR potentiator: -10; TAAR1 agonist: 42*; OXTR ag: 6

What do the screens show for `O=C(NC1CC2CCC(C1)N2Cc1nnnn1Cc1ccco1)NC12CC3CC(CC(C3)C1)C2` (centres undefined)?
TAAR1 antagonist: -15; V1R ag counter: 0; OXTR potentiator: -12; TAAR1 agonist: 14; OXTR ag: -3

Results for COc1ccc(C)c2sc(N(CCCN(C)C)C(=O)c3ccc(S(=O)(=O)N4CCc5ccccc5C4)cc3)nc12 ?
TAAR1 antagonist: 41; V1R ag counter: 4; OXTR potentiator: -12; TAAR1 agonist: 48*; OXTR ag: 16

How did Cc1cccc(N(CC(=O)NC(C)(C)C)C(=O)CCC(=O)Nc2ccccn2)c1 do in these assays?
TAAR1 antagonist: 15; V1R ag counter: 1; OXTR potentiator: -1; TAAR1 agonist: 1; OXTR ag: 1

How did COc1ccc(C)cc1N(CC(=O)NCCSCc1ccco1)S(=O)(=O)c1ccc(C)cc1 do in these assays?
TAAR1 antagonist: 45; V1R ag counter: 5; OXTR potentiator: -11; TAAR1 agonist: 4; OXTR ag: 1

What do the screens show for `COc1ccc(-c2cc(C(=O)Nc3ccc(S(N)(=O)=O)cc3)c3ccccc3n2)cc1OC`?
TAAR1 antagonist: 7; V1R ag counter: 0; OXTR potentiator: -4; TAAR1 agonist: 7; OXTR ag: 0

What do the screens show for `CNS(=O)(=O)c1cn(CC(=O)NCc2ccc(F)cc2)cc1S(=O)(=O)NC`?
TAAR1 antagonist: -6; V1R ag counter: 0; OXTR potentiator: -15; TAAR1 agonist: 3; OXTR ag: 1

How did CC(=O)NCCc1nc2ccccc2n1CCOc1ccccc1 do in these assays?
TAAR1 antagonist: -23; V1R ag counter: 1; OXTR potentiator: 1; TAAR1 agonist: 39*; OXTR ag: 2

Results for C=CC[C@@H](CC(=O)N(CCO)Cc1ccccc1)C(=O)N[C@@H](COC(=O)[C@@H](CC=C)Cc1ccc(F)cc1)Cc1c[nH]c2ccccc12 ?
TAAR1 antagonist: 17; V1R ag counter: 3; OXTR potentiator: -9; TAAR1 agonist: 7; OXTR ag: 0

What do the screens show for `COc1ccccc1N(CC(=O)NCCSCc1cccc(C)c1)S(=O)(=O)c1ccccc1`?
TAAR1 antagonist: 80*; V1R ag counter: 5; OXTR potentiator: -15; TAAR1 agonist: 3; OXTR ag: 3
